According to ChEMBL document CHEMBL1955832, “Facile synthesis, characterization and pharmacological activities of 3,6-disubstituted 1,2,4-triazolo[3,4-b][1,3,4]thiadiazoles and 5,6-dihydro-3,6-disubstituted-1,2,4-triazolo[3,4-b][1,3,4]thiadiazoles” (2012):
≈ marks a conversion by molar mass, not a printed value. Calls of active or inactive are those of the source. The calls are words filed in the database; no cut-off is given here.

How the values were obtained:
[1] = tested on: Radical scavenging activity; assay: Antioxidant activity of the compound assessed as DPPH radical scavenging activity at 200 ug/ml after 20 mins; assay type: functional
Procedure, shortened: (§1)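 Compound dissolved in methylene dichloride at the stated concentration, mixed with 4 mL 0.1 mM methanolic DPPH, held 20 min at ambient temperature; absorbance read at 517 nm. Scavenging % = (A_DPPH − A_test)/A_DPPH × 100. Triplicate; ascorbic acid positive control.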

[2] = tested on: Radical scavenging activity; assay: Antioxidant activity of the compound assessed as DPPH radical scavenging activity at 800 ug/ml after 20 mins; assay type: functional; procedure, shortened: as §1
[3] = tested on: Radical scavenging activity; assay: Antioxidant activity of the compound assessed as DPPH radical scavenging activity at 400 ug/ml after 20 mins; assay type: functional; procedure, shortened: as §1
Escherichia coli [4] = assay: Antibacterial activity against Escherichia coli ATTC 25922 at MIC after 3 to 4 days by disc diffusion method; assay type: functional
Procedure, shortened: (§2)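 Agar well diffusion: seeded agar plates dried 1 h at 37 °C, wells punched and filled with test compound at MIC level in DMSO; DMSO solvent control. Plates in triplicate, kept at 37 °C for 3–4 days; zone of inhibition read.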

Mus musculus [5] = assay: Analgesic activity Wistar albino mouse assessed as tail withdrawal latency time at 100 mg/kg, po administered by intragastric tube after 180 mins (reference value: 1.363 +/- 0.1297 sec); assay type: functional
Klebsiella pneumoniae [6] = assay: Antibacterial activity against recultured Klebsiella pneumoniae at MIC after 3 to 4 days by disc diffusion method; assay type: functional; procedure, shortened: as §2
Aspergillus flavus [7] = assay: Antifungal activity against Aspergillus flavus NCIM 524 at MIC after 3 to 4 days; assay type: functional
Aspergillus fumigatus [8] = assay: Antifungal activity against Aspergillus fumigatus NCIM 902 at MIC after 3 to 4 days; assay type: functional
Staphylococcus aureus [9] = assay: Antibacterial activity against Staphylococcus aureus ATTC 25923 at MIC after 3 to 4 days by disc diffusion method; assay type: functional; procedure, shortened: as §2
Mus musculus [10] = assay: Analgesic activity Wistar albino mouse assessed as tail withdrawal latency time at 100 mg/kg, po administered by intragastric tube after 120 mins (reference value: 1.363 +/- 0.1297 sec); assay type: functional
Escherichia coli [11] = assay: Antibacterial activity against Escherichia coli ATTC 25922 after 16 to 18 hrs by serial dilution method; assay type: functional
Procedure, shortened: (§3)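 Serial drug dilutions in Mueller-Hinton broth adjusted to pH 5.0 with phosphate buffer, inoculated with standardized bacterial suspension, incubated 16–18 h at 37 °C; MIC taken as lowest concentration without conspicuous growth.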

Pseudomonas aeruginosa [12] = assay: Antibacterial activity against Pseudomonas aeruginosa ATTC 27853 after 16 to 18 hrs by serial dilution method; assay type: functional; procedure, shortened: as §3
Staphylococcus aureus [13] = assay: Antibacterial activity against Staphylococcus aureus ATTC 25923 after 16 to 18 hrs by serial dilution method; assay type: functional; procedure, shortened: as §3
Klebsiella pneumoniae [14] = assay: Antibacterial activity against recultured Klebsiella pneumoniae after 16 to 18 hrs by serial dilution method; assay type: functional; procedure, shortened: as §3
Talaromyces marneffei [15] = assay: Antifungal activity against recultured Penicillium marneffei at MIC after 3 to 4 days; assay type: functional
Talaromyces marneffei [16] = assay: Antifungal activity against recultured Penicillium marneffei by serial plate dilution method; assay type: functional
Rattus norvegicus = assay: Antiinflammatory activity rat assessed as reduction of carrageenan-induced paw oedema at 100 mg/kg, po administered 30 mins before carrageenan challenge measured after 60 to 180 mins; assay type: functional, organism-based; parameters: dose 100 mg/kg
Procedure, shortened: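 Rats randomly assigned, 100 mg/kg orally as suspension in 1% carboxymethyl cellulose, 30 min before carrageenan injected into right hind paw. Paw thickness measured with vernier callipers at 60, 120 and 180 min. Diclofenac reference; mean ± SEM, n = 6, vs vehicle control.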

Aspergillus flavus [17] = assay: Antifungal activity against Aspergillus flavus NCIM 524 by serial plate dilution method; assay type: functional
Aspergillus fumigatus [18] = assay: Antifungal activity against Aspergillus fumigatus NCIM 902 by serial plate dilution method; assay type: functional
Pseudomonas aeruginosa [19] = assay: Antibacterial activity against Pseudomonas aeruginosa ATTC 27853 at MIC after 3 to 4 days by disc diffusion method; assay type: functional; procedure, shortened: as §2
[20] = tested on: Trichophyton mentagrophytes; assay: Antifungal activity against recultured Trichophyton mentagrophytes at MIC after 3 to 4 days; assay type: functional
Mus musculus [21] = assay: Analgesic activity Wistar albino mouse assessed as tail withdrawal latency time at 100 mg/kg, po administered by intragastric tube after 60 mins (reference value: 1.363 +/- 0.1297 sec); assay type: functional
[22] = tested on: Trichophyton mentagrophytes; assay: Antifungal activity against recultured Trichophyton mentagrophytes by serial plate dilution method; assay type: functional

Structure (SMILES)	MIC (Escherichia coli [11]) [µM]	MIC (Pseudomonas aeruginosa [12]) [µM]	MIC (Staphylococcus aureus [13]) [µM]	MIC (Klebsiella pneumoniae [14]) [µM]	MIC (Talaromyces marneffei [16]) [µM]	MIC (Aspergillus flavus [17]) [µM]	MIC (Aspergillus fumigatus [18]) [µM]	MIC [22] [µM]	diameter of the inhibition zone (DIZ) (Escherichia coli [4]) [mm]	Time (Mus musculus [5]) [s]	diameter of the inhibition zone (DIZ) (Klebsiella pneumoniae [6]) [mm]	diameter of the inhibition zone (DIZ) (Aspergillus flavus [7]) [mm]	diameter of the inhibition zone (DIZ) (Aspergillus fumigatus [8]) [mm]	diameter of the inhibition zone (DIZ) (Staphylococcus aureus [9]) [mm]	Time (Mus musculus [10]) [s]	diameter of the inhibition zone (DIZ) (Talaromyces marneffei [15]) [mm]	Activity (Rattus norvegicus)	diameter of the inhibition zone (DIZ) (Pseudomonas aeruginosa [19]) [mm]	diameter of the inhibition zone (DIZ) [20] [mm]	Time (Mus musculus [21]) [s]	also measured
O=C1O[C@H]([C@@H](O)CO)C(O)=C1O	–	–	–	–	–	–	–	–	–	–	–	–	–	–	–	–	–	–	–	–	inhibition [1]: 87.6%; inhibition [2]: 96%; inhibition [3]: 95%
COc1ccc(Br)c(-c2nnc3sc(-c4ccc(N)cc4)nn23)c1	31.1 (≈ 12.5 µg/mL)	15.5 (≈ 6.25 µg/mL)	31.1 (≈ 12.5 µg/mL)	31.1 (≈ 12.5 µg/mL)	31.1 (≈ 12.5 µg/mL)	31.1 (≈ 12.5 µg/mL)	31.1 (≈ 12.5 µg/mL)	15.5 (≈ 6.25 µg/mL)	11	2.425	11	11	11	11	3.563	11	Active	16	16	3.675	inhibition [1]: 60.3%; inhibition [2]: 75.9%; inhibition [3]: 68%
COc1ccc(-c2nn3c(-c4cc(OC)ccc4Br)nnc3s2)cc1	15 (≈ 6.25 µg/mL)	15 (≈ 6.25 µg/mL)	15 (≈ 6.25 µg/mL)	15 (≈ 6.25 µg/mL)	29.9 (≈ 12.5 µg/mL)	29.9 (≈ 12.5 µg/mL)	15 (≈ 6.25 µg/mL)	15 (≈ 6.25 µg/mL)	16	2.44	16	11	16	16	2.674	11	Active	16	16	2.379	–
COc1ccc(Br)c(-c2nnc3sc(-c4ccc(C)cc4O)nn23)c1	15 (≈ 6.25 µg/mL)	15 (≈ 6.25 µg/mL)	29.9 (≈ 12.5 µg/mL)	15 (≈ 6.25 µg/mL)	29.9 (≈ 12.5 µg/mL)	15 (≈ 6.25 µg/mL)	15 (≈ 6.25 µg/mL)	15 (≈ 6.25 µg/mL)	16	3.121	16	16	16	11	3.321	11	Active	16	16	2.388	–
COc1ccc(Br)c(-c2nnc3sc(-c4ccc(C)cc4)nn23)c1	15.8 (≈ 6.32 µg/mL)	31.1 (≈ 12.5 µg/mL)	15.8 (≈ 6.32 µg/mL)	15.8 (≈ 6.32 µg/mL)	31.1 (≈ 12.5 µg/mL)	31.1 (≈ 12.5 µg/mL)	31.1 (≈ 12.5 µg/mL)	15.8 (≈ 6.32 µg/mL)	16	2.47	16	11	11	16	2.681	11	Active	11	16	2.384	–

The remaining compounds from weak to strong by MIC (Escherichia coli [11]), led by results:

MIC (Escherichia coli [11]) [µM]	MIC (Pseudomonas aeruginosa [12]) [µM]	MIC (Staphylococcus aureus [13]) [µM]	MIC (Klebsiella pneumoniae [14]) [µM]	MIC (Talaromyces marneffei [16]) [µM]	MIC (Aspergillus flavus [17]) [µM]	MIC (Aspergillus fumigatus [18]) [µM]	MIC [22] [µM]	Structure (SMILES)	diameter of the inhibition zone (DIZ) (Escherichia coli [4]) [mm]	Time (Mus musculus [5]) [s]	diameter of the inhibition zone (DIZ) (Klebsiella pneumoniae [6]) [mm]	diameter of the inhibition zone (DIZ) (Aspergillus flavus [7]) [mm]	diameter of the inhibition zone (DIZ) (Aspergillus fumigatus [8]) [mm]	diameter of the inhibition zone (DIZ) (Staphylococcus aureus [9]) [mm]	Time (Mus musculus [10]) [s]	diameter of the inhibition zone (DIZ) (Talaromyces marneffei [15]) [mm]	Activity (Rattus norvegicus)	diameter of the inhibition zone (DIZ) (Pseudomonas aeruginosa [19]) [mm]	diameter of the inhibition zone (DIZ) [20] [mm]	Time (Mus musculus [21]) [s]	also measured
29.5 (≈ 12.5 µg/mL)	29.5 (≈ 12.5 µg/mL)	14.8 (≈ 6.25 µg/mL)	29.5 (≈ 12.5 µg/mL)	29.5 (≈ 12.5 µg/mL)	14.8 (≈ 6.25 µg/mL)	14.8 (≈ 6.25 µg/mL)	29.5 (≈ 12.5 µg/mL)	COc1ccc(Br)c(-c2nnc3n2NC(c2ccccc2Cl)S3)c1 (configuration not stated)	11	2.938	11	16	16	16	3.25	11	Active	11	11	3.6	inhibition [1]: 48%; inhibition [2]: 62.7%; inhibition [3]: 51.8%
20.8 (≈ 6.25 µg/mL)	41.5 (≈ 12.5 µg/mL)	41.5 (≈ 12.5 µg/mL)	20.8 (≈ 6.25 µg/mL)	20.8 (≈ 6.25 µg/mL)	20.8 (≈ 6.25 µg/mL)	20.8 (≈ 6.25 µg/mL)	20.8 (≈ 6.25 µg/mL)	COc1ccc(Br)c(-c2n[nH]c(=S)n2N)c1	16	2.338	16	16	16	11	3.388	16	Active	11	16	3.463	inhibition [1]: 52.7%; inhibition [2]: 67.5%; inhibition [3]: 56.8%
14.9 (≈ 6.25 µg/mL)	29.8 (≈ 12.5 µg/mL)	29.8 (≈ 12.5 µg/mL)	29.8 (≈ 12.5 µg/mL)	29.9 (≈ 12.5 µg/mL)	14.9 (≈ 6.25 µg/mL)	14.9 (≈ 6.25 µg/mL)	14.9 (≈ 6.25 µg/mL)	COc1ccc(Br)c(-c2nnc3n2NC(c2ccccc2OC)S3)c1 (configuration not stated)	16	2.501	11	16	16	11	2.652	11	Active	11	16	2.387	–
